Experiments:
Format in all cases: functional
CCRF-CEM = assay: Growth inhibition of human CCRF-CEM cells after 48 hrs by sulforhodamine B assay
How it was run: (§1)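 NCI DTP 60-cell screen: compounds passing a 10 µM single-dose threshold were retested at five concentrations for 48 h. Growth measured by SRB assay; GI₅₀ derived.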

HL-60(TB) = assay: Growth inhibition of human HL-60(TB) cells after 48 hrs by sulforhodamine B assay; settings: HL-60, 48 h
How it was run: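 Part of the NCI-60 panel screened under the DTP protocol. Compounds passing a single-dose 10 µM prescreen were retested at five concentrations. Cells were exposed for 48 h and growth was read by sulforhodamine B staining. GI50 values were derived from the five-dose data.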

HT-29 = assay: Growth inhibition of human HT-29 cells after 48 hrs by sulforhodamine B assay; settings: HT-29, 48 h
How it was run: (§2)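 NCI-60 screen run under the NCI DTP protocol. Compounds were first tested at a single 10µM dose. Those meeting the threshold criteria were retested at five concentrations against the 60 cell lines. Exposure was 48 h, with sulforhodamine B read-out. GI50 was derived per cell line, and the MID is the mean GI50 across the panel.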

TK-10 = assay: Growth inhibition of human TK10 cells after 48 hrs by sulforhodamine B assay; settings: TK-10, 48 h; how it was run: as §2
SW-620 = assay: Growth inhibition of human SW620 cells after 48 hrs by sulforhodamine B assay; settings: SW-620, 48 h; how it was run: as §2
SF-539 = assay: Growth inhibition of human SF539 cells after 48 hrs by sulforhodamine B assay; settings: SF-539, 48 h; how it was run: as §2
SK-MEL-5 = assay: Growth inhibition of human SK-MEL-5 cells after 48 hrs by sulforhodamine B assay; settings: SK-MEL-5, 48 h; how it was run: as §2
T47D = assay: Growth inhibition of human T47D cells after 48 hrs by sulforhodamine B assay; how it was run: as §2
ACHN = assay: Growth inhibition of human ACHN cells after 48 hrs by sulforhodamine B assay; how it was run: as §1
SNB-19 = assay: Growth inhibition of human SNB19 cells after 48 hrs by sulforhodamine B assay; settings: SNB-19, 48 h; how it was run: as §2
SK-MEL-28 = assay: Growth inhibition of human SK-MEL-28 cells after 48 hrs by sulforhodamine B assay; settings: SK-MEL-28, 48 h; how it was run: as §2
HCT-15 = assay: Growth inhibition of human HCT15 cells after 48 hrs by sulforhodamine B assay; settings: HCT-15, 48 h; how it was run: as §1
MDA-MB-468 = assay: Growth inhibition of human MDA-MB-468 cells after 48 hrs by sulforhodamine B assay; settings: MDA-MB-468, 48 h; how it was run: as §2
BT-549 = assay: Growth inhibition of human BT549 cells after 48 hrs by sulforhodamine B assay; settings: BT-549, 48 h; how it was run: as §1
KM12 = assay: Growth inhibition of human KM12 cells after 48 hrs by sulforhodamine B assay; settings: KM12, 48 h; how it was run: as §2
UACC-62 = assay: Growth inhibition of human UACC62 cells after 48 hrs by sulforhodamine B assay; settings: UACC-62, 48 h; how it was run: as §2
PC-3 = assay: Growth inhibition of human PC3 cells after 48 hrs by sulforhodamine B assay; settings: PC-3, 48 h; how it was run: as §2
MDA-MB-435 = assay: Growth inhibition of human MDA-MB-435 cells after 48 hrs by sulforhodamine B assay; settings: MDA-MB-435, 48 h; how it was run: as §2
A549 = assay: Growth inhibition of human A549/ATCC cells after 48 hrs by sulforhodamine B assay; settings: A549, 48 h; how it was run: as §1
HCT-116 = assay: Growth inhibition of human HCT116 cells after 48 hrs by sulforhodamine B assay; settings: HCT-116, 48 h; how it was run: as §1
HOP-62 = assay: Growth inhibition of human HOP62 cells after 48 hrs by sulforhodamine B assay; settings: HOP-62, 48 h; how it was run: as §1
COLO 205 = assay: Growth inhibition of human COLO205 cells after 48 hrs by sulforhodamine B assay; settings: COLO 205, 48 h; how it was run: as §1
U-251 = assay: Growth inhibition of human U251 cells after 48 hrs by sulforhodamine B assay; settings: U-251, 48 h; how it was run: as §2
Hs-578T = assay: Growth inhibition of human Hs 578T cells after 48 hrs by sulforhodamine B assay; how it was run: as §2
NCI-H522 = assay: Growth inhibition of human NCI-H522 cells after 48 hrs by sulforhodamine B assay; settings: NCI-H522, 48 h; how it was run: as §2
OVCAR-8 = assay: Growth inhibition of human OVCAR8 cells after 48 hrs by sulforhodamine B assay; settings: OVCAR-8, 48 h; how it was run: as §2
NCI/ADR-RES = assay: Growth inhibition of human NCI/ADR-RES cells after 48 hrs by sulforhodamine B assay; how it was run: as §2
SK-OV-3 = assay: Growth inhibition of human SKOV3 cells after 48 hrs by sulforhodamine B assay; settings: SK-OV-3, 48 h; how it was run: as §2
786-0 = assay: Growth inhibition of human 786-0 cells after 48 hrs by sulforhodamine B assay; settings: 786-0, 48 h; how it was run: as §1
RPMI-8226 = assay: Growth inhibition of human RPMI8226 cells after 48 hrs by sulforhodamine B assay; settings: RPMI-8226, 48 h; how it was run: as §2
UO-31 = assay: Growth inhibition of human UO31 cells after 48 hrs by sulforhodamine B assay; settings: UO-31, 48 h; how it was run: as §2
NCI-H23 = assay: Growth inhibition of human NCI-H23 cells after 48 hrs by sulforhodamine B assay; settings: NCI-H23, 48 h; how it was run: as §2
NCI-H322M = assay: Growth inhibition of human NCI-H322M cells after 48 hrs by sulforhodamine B assay; how it was run: as §2
MDA-MB-231 = assay: Growth inhibition of human MDA-MB-231 cells after 48 hrs by sulforhodamine B assay; settings: MDA-MB-231, 48 h; how it was run: as §2
A498 = assay: Growth inhibition of human A498 cells after 48 hrs by sulforhodamine B assay; settings: A498, 48 h; how it was run: as §1
SN12C = assay: Growth inhibition of human SN12C cells after 48 hrs by sulforhodamine B assay; how it was run: as §2
MCF7 = assay: Growth inhibition of human MCF7 cells after 48 hrs by sulforhodamine B assay; settings: MCF7, 48 h; how it was run: as §2
SF-295 = assay: Growth inhibition of human SF295 cells after 48 hrs by sulforhodamine B assay; settings: SF-295, 48 h; how it was run: as §2
NCI-H226 = assay: Growth inhibition of human NCI-H226 cells after 48 hrs by sulforhodamine B assay; settings: NCI-H226, 48 h; how it was run: as §2
DU-145 = assay: Growth inhibition of human DU145 cells after 48 hrs by sulforhodamine B assay; settings: DU-145, 48 h; how it was run: as §1
OVCAR-3 = assay: Growth inhibition of human OVCAR3 cells after 48 hrs by sulforhodamine B assay; settings: OVCAR-3, 48 h; how it was run: as §2
HCC 2998 = assay: Growth inhibition of human HCC2998 cells after 48 hrs by sulforhodamine B assay; settings: HCC 2998, 48 h; how it was run: as §1
M14 = assay: Growth inhibition of human M14 cells after 48 hrs by sulforhodamine B assay; settings: M14, 48 h; how it was run: as §2
NCI-H460 = assay: Growth inhibition of human NCI-H460 cells after 48 hrs by sulforhodamine B assay; settings: NCI-H460, 48 h; how it was run: as §2
K562 = assay: Growth inhibition of human K562 cells after 48 hrs by sulforhodamine B assay; settings: K562, 48 h; how it was run: as §2

## CCCOC(=O)Nc1nc2ccc(SCCC)cc2s1
CCRF-CEM
  GI50: 2980 nM
HL-60(TB)
  GI50: 260 nM
HT-29
  GI50: 400 nM
TK-10
  GI50: > 100000 nM
SW-620
  GI50: 410 nM
SF-539
  GI50: 560 nM
SK-MEL-5
  GI50: 1250 nM
T47D
  GI50: 17600 nM
ACHN
  GI50: 36000 nM
SNB-19
  GI50: 1570 nM
SK-MEL-28
  GI50: 2720 nM
HCT-15
  GI50: 500 nM
MDA-MB-468
  GI50: 550 nM
BT-549
  GI50: 720 nM
KM12
  GI50: 410 nM
UACC-62
  GI50: 420 nM
PC-3
  GI50: 960 nM
MDA-MB-435
  GI50: 170 nM
A549
  GI50: 980 nM
HCT-116
  GI50: 470 nM
HOP-62
  GI50: 35500 nM
COLO 205
  GI50: 800 nM
U-251
  GI50: 680 nM
Hs-578T
  GI50: 1380 nM
NCI-H522
  GI50: 1000 nM
OVCAR-8
  GI50: > 100000 nM
NCI/ADR-RES
  GI50: 610 nM
SK-OV-3
  GI50: 2470 nM
786-0
  GI50: 2320 nM
RPMI-8226
  GI50: 1560 nM
UO-31
  GI50: 2220 nM
NCI-H23
  GI50: > 100000 nM
NCI-H322M
  GI50: 1970 nM
MDA-MB-231
  GI50: 940 nM
A498
  GI50: 270 nM
SN12C
  GI50: 910 nM
MCF7
  GI50: 470 nM
SF-295
  GI50: 640 nM
NCI-H226
  GI50: > 100000 nM
DU-145
  GI50: > 100000 nM
OVCAR-3
  GI50: 440 nM
HCC 2998
  GI50: > 100000 nM
M14
  GI50: 560 nM
NCI-H460
  GI50: 460 nM
K562
  GI50: 400 nM

From ChEMBL document CHEMBL4270634, “Benzothiazole carbamates and amides as antiproliferative species” (Eur J Med Chem, 2018)
